Measured values from ChEMBL document CHEMBL4382192, “Discovery of a potent dual ALK and EGFR T790M inhibitor” (Eur J Med Chem, 2017).

What was measured:
[1] = biological target: Serine/threonine-protein kinase ULK1 (Homo sapiens) (UniProt O75385); test: Binding affinity to wild-type human partial length ULK1 (M1 to T309 residues) expressed in mammalian expression system assessed as residual binding level at 1 uM by Kinomescan method relative to control
[2] = biological target: Cyclin-dependent kinase-like 5 (Homo sapiens) (UniProt O76039); test: Binding affinity to wild-type human partial length CDKL5 (M1 to S337 residues) expressed in mammalian expression system assessed as residual binding level at 1 uM by Kinomescan method relative to control
[3] = biological target: Serine/threonine-protein kinase RIO2 (Homo sapiens) (UniProt Q9BVS4); test: Binding affinity to wild-type human partial length RIOK2 (M1 to D313 residues) expressed in mammalian expression system assessed as residual binding level at 1 uM by Kinomescan method relative to control
[4] = biological target: Protein-tyrosine kinase 2-beta (Homo sapiens) (UniProt Q14289); test: Binding affinity to wild-type human full length PYK2 (M1 to E967 residues) expressed in bacterial expression system assessed as residual binding level at 1 uM by Kinomescan method relative to control
In short: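 Single-point kinome-wide KINOMEscan binding panel, test compound at 1 μM, run by the provider's standard protocol.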

[5] = biological target: Cyclin-dependent kinase 9 (Homo sapiens) (UniProt P50750); test: Binding affinity to wild-type human full length CDK9 (M1 to F372 residues) expressed in bacterial expression system assessed as residual binding level at 1 uM by Kinomescan method relative to control
[6] = biological target: Activin receptor type-2A (Homo sapiens) (UniProt P27037); test: Binding affinity to wild-type human ACVR2A (V171 to T499 residues) expressed in bacterial expression system assessed as residual binding level at 1 uM by Kinomescan method relative to control
[7] = biological target: Bone morphogenetic protein receptor type-2 (Homo sapiens) (UniProt Q13873); test: Binding affinity to wild-type human partial length BMPR2 (R179 to Q526 residues) expressed in mammalian expression system assessed as residual binding level at 1 uM by Kinomescan method relative to control
[8] = biological target: Serine/threonine-protein kinase 32A (Homo sapiens) (UniProt Q8WU08); test: Binding affinity to wild-type human full length YANK1 (M1 to L396 residues) expressed in mammalian expression system assessed as residual binding level at 1 uM by Kinomescan method relative to control
[9] = biological target: Cyclin-dependent kinase-like 2 (Homo sapiens) (UniProt Q92772); test: Binding affinity to wild-type human partial length CDKL2 (M1 to D327 residues) expressed in bacterial expression system assessed as residual binding level at 1 uM by Kinomescan method relative to control
[10] = Drug uptake in mouse lung at 10 mg/kg, po after 8 hrs; assay type: ADME, organism-based; details: read-out: Drug uptake
[11] = biological target: Insulin receptor (Homo sapiens, UniProt P06213); test: Inhibition of recombinant His-tagged human InsR (1011 to 1382 residues) expressed in baculovirus expression system by Z-LYTE assay
[12] = biological target: Cyclin-dependent kinase 4 (Homo sapiens) (UniProt P11802); test: Binding affinity to wild-type human full length CDK4 (M1 to E303 residues) expressed in mammalian expression system assessed as residual binding level at 1 uM by Kinomescan method relative to control
[13] = biological target: Tyrosine-protein kinase Blk (Homo sapiens, UniProt P51451); test: Binding affinity to wild-type human partial length BLK (G211 to L503 residues) expressed in bacterial expression system assessed as residual binding level at 1 uM by Kinomescan method relative to control
[14] = biological target: Non-receptor tyrosine-protein kinase TYK2 (Homo sapiens) (UniProt P29597); test: Binding affinity to wild-type human partial length TYK2 JH2 pseudokinase domain (G556 to D888 residues) expressed in mammalian expression system assessed as residual binding level at 1 uM by Kinomescan method relative to control
[15] = biological target: Proto-oncogene tyrosine-protein kinase Src (Homo sapiens) (UniProt P12931); test: Binding affinity to wild-type human partial length SRC (L240 to L536 residues) expressed in bacterial expression system assessed as residual binding level at 1 uM by Kinomescan method relative to control
[16] = biological target: Interferon-induced, double-stranded RNA-activated protein kinase (Homo sapiens) (UniProt P19525); test: Binding affinity to wild-type human partial length PRKR (F247 to C551 residues) expressed in bacterial expression system assessed as residual binding level at 1 uM by Kinomescan method relative to control
[17] = biological target: Serine/threonine-protein kinase 36 (Homo sapiens) (UniProt Q9NRP7); test: Binding affinity to wild-type human partial length STK36 (M1 to T271 residues) expressed in bacterial expression system assessed as residual binding level at 1 uM by Kinomescan method relative to control
[18] = biological target: Serine/threonine-protein kinase TNNI3K (Homo sapiens) (UniProt Q59H18); test: Binding affinity to wild-type human full length TNNI3K (M1 to S835 residues) expressed in bacterial expression system assessed as residual binding level at 1 uM by Kinomescan method relative to control
[19] = biological target: Cyclin-dependent kinase 16 (Homo sapiens) (UniProt Q00536); test: Binding affinity to wild-type human partial length PCTK1 (G160 to A474 residues) expressed in mammalian expression system assessed as residual binding level at 1 uM by Kinomescan method relative to control
[20] = biological target: Angiopoietin-1 receptor (Homo sapiens) (UniProt Q02763); test: Binding affinity to wild-type human partial length TIE2 (N804 to T1112 residues) expressed in bacterial expression system assessed as residual binding level at 1 uM by Kinomescan method relative to control
[21] = biological target: Non-receptor tyrosine-protein kinase TYK2 (Homo sapiens) (UniProt P29597); test: Binding affinity to wild-type human partial length TYK2 JH1 catalytic domain (V877 to C1187 residues) expressed in mammalian expression system assessed as residual binding level at 1 uM by Kinomescan method relative to control
[22] = biological target: Microtubule-associated serine/threonine-protein kinase 1 (Homo sapiens) (UniProt Q9Y2H9); test: Binding affinity to wild-type human partial length MAST1 (S346 to V730 residues) expressed in mammalian expression system assessed as residual binding level at 1 uM by Kinomescan method relative to control
[23] = biological target: Tyrosine-protein kinase ABL2 (Homo sapiens) (UniProt P42684); test: Binding affinity to wild-type human ABL2 (A248 to G542 residues) expressed in bacterial expression system assessed as residual binding level at 1 uM by Kinomescan method relative to control
In short: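 Kinome-wide selectivity panel run by the KINOMEscan method, with the test compound at a single concentration of 1 μM. Wild-type and mutant kinases were profiled in the same screen.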

[24] = biological target: Mitogen-activated protein kinase 13 (Homo sapiens) (UniProt O15264); test: Binding affinity to wild-type human full length p38-delta (M1 to L365 residues) expressed in bacterial expression system assessed as residual binding level at 1 uM by Kinomescan method relative to control
[25] = biological target: Receptor-interacting serine/threonine-protein kinase 2 (Homo sapiens) (UniProt O43353); test: Binding affinity to wild-type human partial length RIPK2 (M1 to K310 residues) expressed in bacterial expression system assessed as residual binding level at 1 uM by Kinomescan method relative to control

Chain of Non-receptor tyrosine-protein kinase TYK2 (Homo sapiens) (P29597 whole entry, the tested form may be a part): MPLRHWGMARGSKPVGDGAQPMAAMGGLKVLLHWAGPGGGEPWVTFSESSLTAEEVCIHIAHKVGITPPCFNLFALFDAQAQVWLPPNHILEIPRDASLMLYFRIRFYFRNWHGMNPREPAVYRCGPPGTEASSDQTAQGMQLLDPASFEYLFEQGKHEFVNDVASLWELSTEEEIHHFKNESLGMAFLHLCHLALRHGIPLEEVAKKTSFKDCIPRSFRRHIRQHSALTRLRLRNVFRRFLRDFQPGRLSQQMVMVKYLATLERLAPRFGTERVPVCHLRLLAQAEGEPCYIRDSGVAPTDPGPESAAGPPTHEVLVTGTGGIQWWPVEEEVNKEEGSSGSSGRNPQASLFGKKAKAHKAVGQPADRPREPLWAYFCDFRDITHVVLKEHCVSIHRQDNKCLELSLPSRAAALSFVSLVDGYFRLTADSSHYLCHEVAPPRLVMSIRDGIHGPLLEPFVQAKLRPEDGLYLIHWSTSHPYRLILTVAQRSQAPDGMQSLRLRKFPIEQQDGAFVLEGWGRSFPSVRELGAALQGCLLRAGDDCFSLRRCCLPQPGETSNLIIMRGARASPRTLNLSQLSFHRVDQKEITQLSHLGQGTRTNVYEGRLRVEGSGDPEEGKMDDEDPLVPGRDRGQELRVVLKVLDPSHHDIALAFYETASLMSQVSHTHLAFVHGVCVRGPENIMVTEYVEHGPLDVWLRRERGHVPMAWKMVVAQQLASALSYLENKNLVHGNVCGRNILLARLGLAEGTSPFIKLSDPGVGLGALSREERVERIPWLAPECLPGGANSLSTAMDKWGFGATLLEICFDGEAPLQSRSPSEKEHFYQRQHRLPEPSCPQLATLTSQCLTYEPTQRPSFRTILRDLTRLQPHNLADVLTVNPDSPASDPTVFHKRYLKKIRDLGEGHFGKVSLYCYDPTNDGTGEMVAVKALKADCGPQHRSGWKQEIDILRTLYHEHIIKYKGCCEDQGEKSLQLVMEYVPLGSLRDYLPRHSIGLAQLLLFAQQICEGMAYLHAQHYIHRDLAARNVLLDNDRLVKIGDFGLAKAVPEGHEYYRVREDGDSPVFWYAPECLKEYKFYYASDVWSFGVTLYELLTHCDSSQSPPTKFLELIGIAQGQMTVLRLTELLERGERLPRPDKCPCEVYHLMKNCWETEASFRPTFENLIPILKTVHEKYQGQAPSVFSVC
Chain of Proto-oncogene tyrosine-protein kinase Src (Homo sapiens) (P12931 2-536 limits assumed): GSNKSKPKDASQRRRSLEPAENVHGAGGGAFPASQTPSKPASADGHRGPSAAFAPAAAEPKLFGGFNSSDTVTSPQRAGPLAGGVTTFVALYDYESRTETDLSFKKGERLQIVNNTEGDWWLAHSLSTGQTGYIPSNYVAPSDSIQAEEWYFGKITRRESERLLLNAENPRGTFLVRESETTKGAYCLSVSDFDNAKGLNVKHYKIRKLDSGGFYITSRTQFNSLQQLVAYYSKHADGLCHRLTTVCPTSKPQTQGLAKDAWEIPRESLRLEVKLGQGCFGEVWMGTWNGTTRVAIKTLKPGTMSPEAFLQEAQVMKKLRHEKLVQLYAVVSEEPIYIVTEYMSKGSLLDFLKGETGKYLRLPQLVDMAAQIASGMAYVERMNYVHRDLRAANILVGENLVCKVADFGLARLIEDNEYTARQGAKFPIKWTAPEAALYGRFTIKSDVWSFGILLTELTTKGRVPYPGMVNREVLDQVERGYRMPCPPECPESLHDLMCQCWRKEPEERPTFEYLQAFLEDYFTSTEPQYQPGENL
Chain of Activin receptor type-2A (Homo sapiens) (P27037 whole entry, the tested form may be a part): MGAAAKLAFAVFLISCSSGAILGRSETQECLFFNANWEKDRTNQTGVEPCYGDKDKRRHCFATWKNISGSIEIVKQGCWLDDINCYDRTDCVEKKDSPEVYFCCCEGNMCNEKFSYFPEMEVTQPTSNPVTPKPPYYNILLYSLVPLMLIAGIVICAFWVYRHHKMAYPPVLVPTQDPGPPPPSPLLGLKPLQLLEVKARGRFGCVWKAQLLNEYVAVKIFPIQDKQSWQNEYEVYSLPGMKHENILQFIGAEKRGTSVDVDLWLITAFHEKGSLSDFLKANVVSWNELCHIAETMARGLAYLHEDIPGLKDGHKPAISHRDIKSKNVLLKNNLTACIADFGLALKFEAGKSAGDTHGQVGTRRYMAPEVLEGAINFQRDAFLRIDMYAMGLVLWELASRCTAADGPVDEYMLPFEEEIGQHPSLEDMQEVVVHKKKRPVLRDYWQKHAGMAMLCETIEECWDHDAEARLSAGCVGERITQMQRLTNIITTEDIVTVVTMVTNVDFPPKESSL
Chain of Cyclin-dependent kinase-like 2 (Homo sapiens) (Q92772 whole entry, the tested form may be a part): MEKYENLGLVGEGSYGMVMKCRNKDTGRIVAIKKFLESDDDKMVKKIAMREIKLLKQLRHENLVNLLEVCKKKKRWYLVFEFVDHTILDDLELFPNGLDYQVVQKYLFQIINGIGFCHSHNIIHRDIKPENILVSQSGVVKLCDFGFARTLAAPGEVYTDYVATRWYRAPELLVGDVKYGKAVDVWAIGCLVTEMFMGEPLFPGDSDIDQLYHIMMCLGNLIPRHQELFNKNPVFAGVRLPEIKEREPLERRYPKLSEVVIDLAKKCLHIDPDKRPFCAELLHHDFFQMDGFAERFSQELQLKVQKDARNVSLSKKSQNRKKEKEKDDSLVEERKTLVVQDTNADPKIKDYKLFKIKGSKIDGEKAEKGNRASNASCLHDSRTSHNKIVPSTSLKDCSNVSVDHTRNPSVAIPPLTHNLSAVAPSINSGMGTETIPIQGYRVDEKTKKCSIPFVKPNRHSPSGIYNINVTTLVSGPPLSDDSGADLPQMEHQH
Chain of Bone morphogenetic protein receptor type-2 (Homo sapiens) (Q13873 whole entry, the tested form may be a part): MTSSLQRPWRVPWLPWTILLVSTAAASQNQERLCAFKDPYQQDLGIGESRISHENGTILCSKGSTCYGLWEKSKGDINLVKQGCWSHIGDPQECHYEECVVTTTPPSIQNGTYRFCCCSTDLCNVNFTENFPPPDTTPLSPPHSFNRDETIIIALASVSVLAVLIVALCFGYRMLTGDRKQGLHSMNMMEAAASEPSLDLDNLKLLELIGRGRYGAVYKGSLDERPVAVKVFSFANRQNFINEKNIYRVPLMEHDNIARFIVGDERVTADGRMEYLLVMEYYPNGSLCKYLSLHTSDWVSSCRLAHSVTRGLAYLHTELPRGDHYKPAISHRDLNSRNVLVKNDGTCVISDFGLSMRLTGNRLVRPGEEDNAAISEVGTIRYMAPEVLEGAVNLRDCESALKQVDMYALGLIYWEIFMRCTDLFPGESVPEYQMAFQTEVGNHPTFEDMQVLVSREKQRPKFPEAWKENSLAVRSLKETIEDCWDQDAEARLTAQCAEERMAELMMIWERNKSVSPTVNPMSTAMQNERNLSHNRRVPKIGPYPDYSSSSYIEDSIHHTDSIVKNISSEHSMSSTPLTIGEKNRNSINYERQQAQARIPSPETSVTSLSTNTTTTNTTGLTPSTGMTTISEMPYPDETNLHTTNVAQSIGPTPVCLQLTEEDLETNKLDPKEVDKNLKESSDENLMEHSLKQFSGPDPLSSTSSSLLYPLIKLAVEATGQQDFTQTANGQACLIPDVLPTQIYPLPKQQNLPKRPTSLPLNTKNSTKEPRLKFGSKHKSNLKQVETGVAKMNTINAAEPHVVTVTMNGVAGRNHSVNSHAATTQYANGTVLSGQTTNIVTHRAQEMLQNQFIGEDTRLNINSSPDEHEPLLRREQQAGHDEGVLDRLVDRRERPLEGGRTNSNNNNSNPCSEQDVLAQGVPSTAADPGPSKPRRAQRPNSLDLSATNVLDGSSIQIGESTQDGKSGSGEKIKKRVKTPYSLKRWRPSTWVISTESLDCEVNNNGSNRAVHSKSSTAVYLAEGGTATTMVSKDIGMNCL
Chain of Serine/threonine-protein kinase 32A (Homo sapiens) (Q8WU08 whole entry, the tested form may be a part): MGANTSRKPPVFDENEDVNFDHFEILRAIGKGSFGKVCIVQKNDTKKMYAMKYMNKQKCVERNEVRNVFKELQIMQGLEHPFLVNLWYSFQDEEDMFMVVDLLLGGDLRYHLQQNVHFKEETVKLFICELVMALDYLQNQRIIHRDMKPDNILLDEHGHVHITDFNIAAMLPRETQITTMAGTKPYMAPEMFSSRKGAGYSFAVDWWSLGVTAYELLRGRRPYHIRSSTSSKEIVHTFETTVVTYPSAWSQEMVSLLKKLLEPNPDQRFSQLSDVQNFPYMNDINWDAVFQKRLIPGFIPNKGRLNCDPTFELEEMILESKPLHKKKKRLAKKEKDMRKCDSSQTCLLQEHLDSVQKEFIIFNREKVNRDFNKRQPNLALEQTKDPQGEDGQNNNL
Chain of Cyclin-dependent kinase 9 (Homo sapiens) (P50750 whole entry, the tested form may be a part): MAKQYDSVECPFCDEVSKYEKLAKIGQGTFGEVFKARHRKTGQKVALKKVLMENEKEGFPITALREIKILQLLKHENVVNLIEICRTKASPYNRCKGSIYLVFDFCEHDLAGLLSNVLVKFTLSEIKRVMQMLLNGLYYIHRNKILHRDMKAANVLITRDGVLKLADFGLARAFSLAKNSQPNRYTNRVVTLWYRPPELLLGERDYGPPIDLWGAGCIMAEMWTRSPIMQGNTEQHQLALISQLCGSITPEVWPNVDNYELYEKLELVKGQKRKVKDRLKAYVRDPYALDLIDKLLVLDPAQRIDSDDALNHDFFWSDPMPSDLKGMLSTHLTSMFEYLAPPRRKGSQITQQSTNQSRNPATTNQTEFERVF
Chain of Mitogen-activated protein kinase 13 (Homo sapiens) (O15264 whole entry, the tested form may be a part): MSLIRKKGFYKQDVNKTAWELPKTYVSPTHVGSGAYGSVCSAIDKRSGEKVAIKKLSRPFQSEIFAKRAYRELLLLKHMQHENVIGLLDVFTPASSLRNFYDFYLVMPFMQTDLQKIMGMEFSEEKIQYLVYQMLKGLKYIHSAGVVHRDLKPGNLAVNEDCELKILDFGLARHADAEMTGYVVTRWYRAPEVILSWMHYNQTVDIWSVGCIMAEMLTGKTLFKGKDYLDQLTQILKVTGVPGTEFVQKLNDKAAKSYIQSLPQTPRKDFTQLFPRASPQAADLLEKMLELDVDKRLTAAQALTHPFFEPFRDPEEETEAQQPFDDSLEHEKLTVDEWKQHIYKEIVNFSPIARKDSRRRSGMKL

What does the source list for `C=CC(=O)Nc1cc(Nc2ncc(Cl)c(Nc3ccccc3S(=O)(=O)C(C)C)n2)c(OC)cc1N(C)CCN(C)C`?
Activity [1]: 0.3%; Activity [2]: 91%; Activity [3]: 93%; Activity [4]: 0.5%; Activity [5]: 80%; Activity [6]: 96%; Activity [7]: 95%; Activity [8]: 2.3%; Activity [9]: 93%; concentration at 8 h [10]: 740 nM; IC50 [11]: 8 nM; Activity [12]: 99%; Activity [13]: 0.05%; Activity [14]: 100%; Activity [15]: 34%; Activity [16]: 66%; Activity [17]: 88%; Activity [18]: 100%; Activity [19]: 91%; Activity [20]: 20%; Activity [21]: 17%; Activity [22]: 3.2%; Activity [23]: 50%; Activity [24]: 100%; Activity [25]: 81%
